This is a sample that favours compounds with a hit; in the whole collection about 2% have one here.
GAA850 FXN act: FXN promoter activators, primary screen, cell-based, luciferase luminescence, HEK293 lucGAA850 | HEK293 lucGAA850 FXN promoter luciferase reporter, 24 h; percent of 10 µM SAHA response | activation, % at 6 µM | 360,000 tested, 0.56% active | AID 540364, 2011;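 active = activation above the average of all compounds screened plus 3 SD, cutoff fixed separately per campaign, cut at about 7.5% in these data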;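 note: 0% = DMSO wells and 100% = 10 µM SAHA wells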
APJ ag: agonists of human apelin receptor APJ, primary screen, CHO-K1 cells, PathHunter beta-arrestin, luminescence | 330,000 tested, 0.11% active | P35414 | activation, % at 20 µM | AID 2520, 2010 | 0% DMSO wells, 100% apelin;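 active = activation more than six SD over the plate average, tested at 20 µM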;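 note: 0% = DMSO alone and 100% = apelin-13 at 10 nM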
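Material: CHO-K1 APJ beta-arrestin complementation cell line; Input: cell density 1000 per well; Incubation: compound stimulation 90 min at 25 °C, detection 60 min; Signal: luminescence from split beta-galactosidase complementation, Galacton Star/Emerald II substrate; Controls: DMSO-only wells as negative, 10 nM Apelin-13 as positive control.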
EBI2 antag: EBI2 receptor antagonists, beta-arrestin recruitment, primary screen, cell-based, luminescence, 7a,25-OHC stimulation, uHTS | G-protein coupled receptor 183 (Homo sapiens), P32249 | 7a,25-OHC stimulated | inhibition, % at 5 µM | 360,000 tested, 0.81% active; in the data active = inhibition above about 38%;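 note: enzyme fragment complementation signal reports receptor beta-arrestin coupling in cells; 0% = agonist plus DMSO wells and 100% = wells without agonist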
CXCR6 inh: CXCR6 receptor inhibitors, primary screen, cell-based, beta-arrestin, luminescence, CHO-K1 PathHunter, 1536-well | C-X-C chemokine receptor type 6 (Homo sapiens), O00574 | inhibition, % at 20 µM | 360,000 tested, 0.36% active; in the data active = inhibition above about 34%, passing the limit was not always enough;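 note: antagonist mode with CXCL16 agonist at 10 nM final; 0% = 10 nM CXCL16 with DMSO and 100% = unstimulated wells without agonist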
APJ antagonist: antagonists of human apelin receptor APJ, primary screen, CHO-K1 cells, beta-arrestin complementation, luminescence; P35414; inhibition, % at 20 µM; 330,000 tested, 0.32% active;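 active = inhibition above about 40% at 20 µM, limit read from the data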;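 note: cells challenged with 10 nM apelin-13 agonist together with compound; plate controls were apelin-13 plus DMSO wells for no effect and DMSO wells lacking apelin-13 for full effect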
CCR6 antag: CCR6 receptor antagonists, primary screen, cell-based, CHO-K1, luminescence, beta-arrestin, uHTS; CHO-K1 CCR6 PathHunter beta-arrestin, CCL20-stimulated; 340,000 tested, 0.49% active; inhibition, % at 20 µM; C-C chemokine receptor type 6 (Homo sapiens), P51684;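 active = compounds whose inhibition of the agonist-driven luminescence signal at 20 µM reaches about 50%, limit read from the data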;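 note: cells stimulated with CCL20 at 14 nM final; plate controls were DMSO with CCL20 for no effect and DMSO without agonist for full effect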
Target sequence (P51684 whole entry, looked up): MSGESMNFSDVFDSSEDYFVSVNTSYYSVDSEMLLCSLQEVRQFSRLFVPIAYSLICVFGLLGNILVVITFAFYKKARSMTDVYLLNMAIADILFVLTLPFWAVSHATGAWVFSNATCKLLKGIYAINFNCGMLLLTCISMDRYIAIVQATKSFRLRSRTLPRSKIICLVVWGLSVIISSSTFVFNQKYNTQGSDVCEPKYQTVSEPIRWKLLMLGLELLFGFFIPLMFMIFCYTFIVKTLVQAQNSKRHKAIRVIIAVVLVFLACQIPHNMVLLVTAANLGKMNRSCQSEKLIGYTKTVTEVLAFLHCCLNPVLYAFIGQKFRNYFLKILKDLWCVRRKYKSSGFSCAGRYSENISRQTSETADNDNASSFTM
EBI2 conf: EBI2 antagonist hit retest, beta-arrestin, confirmation, cell-based, single concentration, luminescence, 7a,25-OHC stimulation | 7a,25-OHC antagonism | inhibition, % at 5 µM | shares compounds with EBI2 antag | 2,400 tested, 29% active;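 active = inhibition of at least 50%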
EBI2 ag: EBI2 agonist activity of antagonist hits, confirmation, counter-screen for EBI2 antagonist project, cell-based, single concentration, agonist mode, luminescence; shares compounds with EBI2 antag; EBI2-expressing cells, 60 min; 0% vehicle, 100% 7α,25-dihydroxycholesterol control; activation, % at 5 µM; 2,400 tested, under 10 active; AID 652000, 2013;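 active = activation of at least 50%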
bGal counter: E. coli beta-galactosidase enzyme inhibition, confirmation, counter-screen for EBI2 antagonist project, biochemical, luminescence, single concentration; 2,400 tested, 1% active; shares compounds with EBI2 antag; purified beta-galactosidase, luminescent Galacton Star, 15 min; AID 652176, 2013; inhibition, % at 5 µM;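 active = replicate-average signal at least 3 plate SD below neutral wells, shown as high inhibition, flagging enzyme-inhibiting false positives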;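 note: 0% = DMSO wells with enzyme and 100% = wells lacking enzyme; higher means stronger loss of beta-gal luminescence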
* marks the source's active call; other numbers are inactive results; x = not tested or not shown.

SMILES	GAA850 FXN act	APJ ag	EBI2 antag	CXCR6 inh	APJ antagonist	CCR6 antag	EBI2 conf	EBI2 ag	bGal counter
COc1ccc(/C=C/C(=O)c2ccc3c4c(cccc24)CC3)cc1	-2	0	56*	3	-6	2	36	2	4
COc1ccc(C(=O)c2ccc(N3CCN(C(=O)c4ccc(F)cc4)CC3)c(F)c2)cc1Br	1	0	65*	0	19	15	22	1	5
COc1ccc(C(=O)/C=C/c2ccc(C)cc2)c(OC(=O)c2ccc([N+](=O)[O-])cc2)c1	0	0	82*	-6	13	14	28	-1	-13
O=C1C=C(c2cccc(CO)c2)C[C@@H](c2ccc(Cl)cc2)C1	-1	-2	37	-2	16	14	x	x	x
Cc1ccc(CNC(=O)/C(C#N)=C/c2ccc(C)s2)cc1	0	5	51*	5	20	7	32	0	-15
CCOc1ccc(C(=O)NC(=S)Nc2ccccc2N2CCC(C)CC2)cc1[N+](=O)[O-]	-2	-5	31	24	36	43	x	x	x
C#Cc1cccc(NC(=O)c2ccc3c(c2)C(=O)N(Cc2cccnc2)C3=O)c1	-2	10	45*	-15	-14	-12	20	1	9
C[C@H]1CN([C@@H](C)CO)C(=O)CCCn2nncc2CO[C@H]1CN(C)S(=O)(=O)c1ccc(Oc2ccccc2)nc1	-1	x	-3	-4	x	x	x	x	x
CCOc1ccccc1NC(=O)Nc1ccsc1C(=O)OC	-1	1	-2	5	-4	16	x	x	x
O=C(CSc1ccc([N+](=O)[O-])cc1)Nc1ccccc1N1CCOCC1	-1	0	12	1	4	12	x	x	x
COC(=O)N/N=C/c1cc(N=Nc2ccccc2)ccc1O	2	1	-11	29	-17	39	x	x	x
COc1ccc(/C=N/NC(N)=S)cc1OC(=O)c1cccc2ccccc12	-7	11	56*	9	1	9	5	2	3
CCN1CCN(C(=O)c2cc3c(s2)-c2c(C)cccc2OC3)CC1	3	-3	91*	-1	12	8	78*	1	7
COC(=O)C1CCN(C(=O)Nc2ccc(OC)cc2)CC1	-1	2	8	-12	-8	-1	x	x	x
O=C1C=C(c2ccc3[nH]ccc3c2)C[C@@H](c2ccc(Cl)cc2)C1	0	-1	64*	3	1	20	34	0	4
O=C1C=C(Nc2ccc(Cl)cc2)CC(c2ccc(Cl)cc2)C1 (centres undefined)	1	-4	81*	-6	18	19	82*	1	-1
N#C/C(=C/c1ccc2c(c1)OCO2)C(=O)NCCc1c[nH]c2ccccc12	-2	0	51*	3	7	13	44	1	9
Cc1ccc2c(C)c(C(=O)N3CCN(Cc4ccc5c(c4)OCO5)CC3)oc2c1C	5	-3	44*	0	2	-4	16	2	5
COc1ccc(OC)c(-c2cc(C(=O)NCCCn3ccnc3)no2)c1	6	-3	-4	-6	14	1	x	x	x
CN(C)Cc1cc(C(C)(C)c2ccccc2)ccc1O	0	x	-2	12	x	15	x	x	x
COc1cccc([C@@H]2Oc3ccc(OC)cc3C(=O)[C@H]2O)c1	6	-15	6	3	-15	34	x	x	x
COc1cc(C(=O)NC(=S)N(CCC#N)Cc2cccnc2)cc(OC)c1OC	0	-1	-14	-4	6	3	x	x	x
O=C(/C=C/c1ccc(Br)cc1)N1CCN(Cc2ccccc2)CC1	2	4	96*	-4	10	6	85*	-1	-7
Fc1ccc(CSc2nc3ccccc3[nH]2)cc1	2	2	-2	-7	5	-6	x	x	x
FC(F)(F)Oc1ccccc1C(c1nnnn1Cc1ccccc1)N1CCN(C/C=C/c2ccccc2)CC1 (centres undefined)	x	x	67*	23	x	x	24	-1	6
SMILES	GAA850 FXN act	APJ ag	EBI2 antag	CXCR6 inh	APJ antagonist	CCR6 antag	EBI2 conf	EBI2 ag	bGal counter
Cc1ccc(/C=C/C(=O)N2CCN(S(=O)(=O)c3c(C)c(C)cc(C)c3C)CC2)o1	3	-4	50*	9	5	5	32	1	3
O=C(Cn1ncc2c(=O)oc3ccccc3c21)N(Cc1ccco1)C1CCCCC1	-1	-1	56*	0	8	3	29	0	9
O=C(NN=Cc1ccccc1)C(Oc1ccccc1)c1ccccc1 (centres undefined)	0	x	1	-7	x	14	x	x	x
CCCCNc1c(-c2ccc(OC)c(SC(C)CC)c2)nc2cc(C)ccn12 (centres undefined)	0	10	31	1	-11	23	x	x	x
c1ccc(-c2cn(-c3ccccc3)c3ncnc(NCCCN4CCOCC4)c23)cc1	-1	0	62*	8	13	10	18	-1	-10
O=C(COC(=O)/C=C/c1cccc([N+](=O)[O-])c1)NCc1ccc2c(c1)OCO2	-1	-3	-1	4	17	-5	x	x	x
CCOc1ccc(Br)cc1S(=O)(=O)Nc1cccc(S(=O)(=O)Nc2ccccc2C(=O)O)c1	0	-5	-25	2	14	-4	x	x	x
CC(C)(C)NC(=O)c1cc([N+](=O)[O-])ccc1N1CCCCC1	1	x	57*	0	x	8	39	0	3
COc1cccc(CN2CCN(C(=O)c3ccc(-c4ccccc4)cc3)CC2)c1	0	-2	78*	13	-7	-5	45	1	9
CC(C(=O)Nc1ccc(Cl)cc1Cl)N1C(=O)NC2(CCCCCCC2)C1=O (centres undefined)	-1	-4	11	-3	5	-5	x	x	x
COc1cc(/C=N/Nc2ccccc2[N+](=O)[O-])ccc1OC(=O)c1ccccc1F	0	-5	5	13	-15	13	x	x	x

Assay outcomes (PubChem)
